Results as given in ChEMBL document CHEMBL3085658, “Novel toll-like receptor 4 (TLR4) antagonists identified by structure- and ligand-based virtual screening” (Eur J Med Chem, 2013).
The source made the active and inactive calls. No cut-off for these calls is given here.

These compounds were tested against T1, Toll-like receptor 4 (Homo sapiens, UniProt O00206) (assay: Binding affinity to human recombinant TLR4 at >320 uM by SPR method). Conditions: not given.
Procedure, shortened: (§1)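 Recombinant human TLR4 was amine-coupled to a CM5 chip at about 8000 RU. Titration was run at 25 °C in PBS pH 7.4 with 2% DMSO, at 0, 5, 10, 20, 40, 80 (repeated at the end), 160 and 320 µM. Each injection lasted 1 min and dissociation was followed for 30 s. The response at the end of association was plotted against concentration.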

T1 sequence (O00206 whole entry): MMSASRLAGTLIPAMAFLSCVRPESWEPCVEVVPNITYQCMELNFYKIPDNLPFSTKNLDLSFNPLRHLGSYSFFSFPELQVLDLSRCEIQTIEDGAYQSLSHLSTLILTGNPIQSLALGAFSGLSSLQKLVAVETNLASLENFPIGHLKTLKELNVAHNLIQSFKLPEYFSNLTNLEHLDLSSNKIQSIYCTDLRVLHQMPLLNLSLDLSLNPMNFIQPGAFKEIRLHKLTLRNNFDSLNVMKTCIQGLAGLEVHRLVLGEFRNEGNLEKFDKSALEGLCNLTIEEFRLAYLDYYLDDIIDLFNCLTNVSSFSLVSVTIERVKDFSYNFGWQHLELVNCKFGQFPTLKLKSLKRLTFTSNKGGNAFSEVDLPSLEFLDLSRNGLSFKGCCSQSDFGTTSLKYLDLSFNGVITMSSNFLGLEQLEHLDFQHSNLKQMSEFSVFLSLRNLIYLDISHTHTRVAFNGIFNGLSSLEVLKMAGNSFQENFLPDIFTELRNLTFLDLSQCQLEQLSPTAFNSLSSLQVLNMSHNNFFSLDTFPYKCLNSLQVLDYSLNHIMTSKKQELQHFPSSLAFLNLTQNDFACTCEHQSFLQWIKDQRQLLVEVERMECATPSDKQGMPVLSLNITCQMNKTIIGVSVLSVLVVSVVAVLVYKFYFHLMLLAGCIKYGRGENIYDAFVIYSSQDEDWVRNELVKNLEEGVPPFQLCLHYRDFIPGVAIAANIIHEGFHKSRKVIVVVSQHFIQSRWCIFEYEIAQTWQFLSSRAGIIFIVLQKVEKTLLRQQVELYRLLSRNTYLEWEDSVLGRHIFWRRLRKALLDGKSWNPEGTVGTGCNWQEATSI

Row | Activity | Structure (SMILES)
1 | inactive | COc1ccc(O)c(C(=O)c2cnc(/N=C(\N)Nc3ccc(F)cc3)nc2)c1

Each compound was assayed against T1, Toll-like receptor 4 (assay: Binding affinity to human recombinant TLR4 up to 320 uM by SPR method). Conditions: not given.
Procedure, shortened: as §1

Row | Activity | Structure (SMILES)
2 | Active | COc1ccc(O)c(C(=O)c2cnc(/N=C(\N)Nc3ccc(F)cc3)nc2)c1

The compounds below were run against T1, Toll-like receptor 4 (assay: Binding affinity to human recombinant TLR4 at 20 uM by SPR method). Conditions: not given.
Procedure, shortened: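 Recombinant human TLR4 was amine-coupled to a CM5 chip at about 8000 RU, with a reference flow cell. Runs were at 25 °C in PBS pH 7.4 plus 2% DMSO running buffer. Compounds were injected at 20 and 200 µM for 1 min, and dissociation was monitored for 30 s. Responses were compared against buffer injection, with no regeneration.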

Row | Activity | Structure (SMILES)
3 | Active | COc1ccc(O)c(C(=O)c2cnc(/N=C(\N)Nc3ccc(F)cc3)nc2)c1

What follows are compounds tested on PBMC (assay: Inhibition of TNFalpha secretion in human PBMC preincubated at 100 uM for 2 hrs before LPS challenge measured after 48 hrs by ELISA). Conditions: not given.
Assay type: functional
Procedure, shortened: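 PBMCs were isolated from healthy volunteer blood and pre-incubated with compound for 2 h. They were then challenged with LPS for 48 h, with TAK-242 as positive control. Supernatant TNF-α was measured by ELISA, and significance was tested by unpaired t tests.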

Row | Structure (SMILES) | inhibition at 100 µM [%]
4 | CN(CC(=O)Nc1ccc(N2CCOCC2)cc1)Cc1nc2scc(-c3ccccc3)c2c(=O)[nH]1 | 93.3
5 | Cc1ccccc1Nc1nc(N)nc(CN2CCC[C@@H]2c2nc3ccccc3s2)n1 | 80.8
6 | COc1ccc(O)c(C(=O)c2cnc(/N=C(\N)Nc3ccc(F)cc3)nc2)c1 | 87.4

Each compound was assayed on HEK293 (assay: Cytotoxicity against HEK293 cells after 24 hrs by flow cytometry). Conditions: human, hek293, 24 h.
Assay type: cell-based
Procedure, shortened: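 HEK293 cells were cultured for 24 h with compound at 100 or 200 µM, with DMSO as control. Cells were then harvested and stained with propidium iodide to count dead cells. Solubility in RPMI 1640 was first checked by light microscopy for precipitation.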

Row | Structure (SMILES) | Activity
7 | O=C(CN1CCC[C@H]1c1nc2ccccc2s1)c1c[nH]c(C(=O)N2CCCC2)c1 | Toxic
8 | COc1ccc(OC[C@H](O)CN(C)C(=O)c2ccc(Cl)cc2)cc1 | Toxic
9 | Cc1cc([C@@H]2CCCN2C[C@H](O)COc2ccc(Cl)cc2)on1 | Toxic
10 | Cc1ccccc1NC(=O)NCCNc1ccc(Nc2ccccn2)nn1 | Toxic

What follows are compounds tested against T1, Toll-like receptor 4 (assay: Antagonist activity at human TLR4 expressed in LPS-stimulated HEK293 cells co-expressing MDM2 and CD14 after 2 hrs by SEAP assay). Conditions: in the assay text read “MD-2” for “MDM2”.
Assay type: cell-based
Procedure, shortened: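 HEK-Blue hTLR4 cells (HEK293 co-transfected with human TLR4, MD-2, CD14 and an inducible SEAP reporter) were cultured per provider instructions. They were pre-incubated with compound at various concentrations for 2 h at 37 C, then challenged with LPS for 20 h. Supernatant SEAP was read colorimetrically, and IC50 was calculated from the decrease in absorbance.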

Row | IC50 [µM] | Structure (SMILES)
11 | 168 | CN(CC(=O)Nc1ccc(N2CCOCC2)cc1)Cc1nc2scc(-c3ccccc3)c2c(=O)[nH]1
12 | 64.1 | Cc1ccccc1Nc1nc(N)nc(CN2CCC[C@@H]2c2nc3ccccc3s2)n1
13 | 16.6 | COc1ccc(O)c(C(=O)c2cnc(/N=C(\N)Nc3ccc(F)cc3)nc2)c1

These compounds were tested against T1, Toll-like receptor 4 (assay: Antagonist activity at human TLR4 expressed in LPS-stimulated HEK293 cells co-expressing MD-2 and CD14 after 2 hrs by SEAP assay). Conditions: not given.

Row | IC50 | Structure (SMILES)
14 | ND(Insoluble) | COc1ccc(NC(=N)Nc2nc(C)c(Cc3ccccc3)c(O)n2)cc1
15 | ND(Insoluble) | O=C(CCc1nc(O)c2c3c(sc2n1)CCCC3)NCC(=O)Nc1ccccc1Br
16 | ND(Insoluble) | CC(C)c1ccc(NC(=O)CCc2csc(NC(=O)c3ccc[nH]c3=O)n2)cc1
17 | ND(Insoluble) | Cc1cccc(NC(=O)CNC(=O)CCc2nc(O)c3c4c(sc3n2)CCCC4)c1C
18 | ND(Insoluble) | O=C(CCc1nc2sc3c(c2c(=O)[nH]1)CCCC3)NCc1nc2ccccc2[nH]1
19 | Not Active | Cc1nn(Cc2ccccc2Cl)c(C)c1CN(C)CCn1nc2ccccn2c1=O
20 | ND(Insoluble) | CCN(CC(=O)Nc1ccc2c(c1)OCCO2)Cc1nc2scc(-c3ccc(C)s3)c2c(=O)[nH]1
21 | Not Active | O=C(NCCNC(=O)c1cc2ccccc2[nH]1)C(=O)NCc1ccc2c(c1)OCO2
22 | ND(Insoluble) | C[C@H](SCc1nc2scc(-c3ccccc3)c2c(=O)[nH]1)C(=O)NCc1nc2ccccc2[nH]1
23 | ND(Insoluble) | O=c1[nH]c(CN2CCC[C@@H]2c2ccc3c(c2)OCCCO3)nc2scc(-c3ccccc3)c12
24 | Not Active | Cc1nn(Cc2ccccc2Cl)c(C)c1CN(C)C(=O)/C=C/c1ccc2c(c1)OCO2
25 | ND(Insoluble) | Cc1ccc(C(=O)Nc2c(N)nc(SCC(=O)NCc3ccc4c(c3)OCO4)[nH]c2=O)cc1
26 | Not Active | Cc1nn(Cc2ccccc2Cl)c(C)c1CN(C)C(=O)/C=C/c1cccs1
27 | Not Active | C[C@@H](SCc1nc2scc(-c3ccccc3)c2c(=O)[nH]1)C(=O)Nc1ccc2c(c1)OCO2
28 | ND(Insoluble) | CCN1CCN(CCNC(=O)[C@H](C)C2CCN(C(=O)c3cc4cc(Cl)ccc4[nH]3)CC2)CC1
29 | ND(Insoluble) | COc1ccc(NC(=O)CN(C)C(=O)c2cc(-c3ccc(C)s3)[nH]n2)cc1
30 | ND(Insoluble) | CN(CC(=O)Nc1ccc(Cl)c(Cl)c1)Cc1nc2scc(-c3ccc(F)cc3)c2c(=O)[nH]1
31 | Not Active | O=C(NCCNc1ccc(Nc2ccccn2)nn1)Nc1ccccc1F
32 | ND(Insoluble) | CN(CC(=O)Nc1cccc(F)c1)Cc1nc2scc(-c3ccc(F)cc3)c2c(=O)[nH]1
33 | ND(Insoluble) | CC(C)(C)[C@H]1CCc2c(sc3nc(CCC(=O)NCc4ccc5c(c4)OCO5)[nH]c(=O)c23)C1
34 | ND(Insoluble) | CC(C)(C)[C@@H]1CCc2c(sc3nc(CCC(=O)N4CCN(c5ccccn5)CC4)[nH]c(=O)c23)C1
35 | ND(Insoluble) | COc1ccc(OC[C@H](O)CN2CCc3ccccc3C2)cc1
36 | ND(Insoluble) | C[C@H](Sc1nc2scc(-c3cccs3)c2c(=O)[nH]1)C(=O)NC(=O)NC1CCCCC1

The next lines start with the compound.

Row | Structure (SMILES) | IC50
37 | O=C(CSc1nnc(-c2ccc3c(c2)OCCO3)c(O)n1)Nc1ccc(F)c(F)c1 | ND(Insoluble)
38 | COC(=O)c1ccc(/C=N/NC(=O)c2cc(-c3cccc([N+](=O)[O-])c3)[nH]n2)cc1 | ND(Insoluble)
39 | CN(Cc1nc2ccccc2s1)C[C@@H](O)COc1ccc(F)cc1 | Not Active
40 | COc1ccccc1CNC(=O)c1ccccc1NS(=O)(=O)c1ccc2[nH]c(=O)[nH]c2c1 | ND(Insoluble)
41 | N#Cc1ccc(OC[C@H](O)CNCc2nc3ccccc3s2)cc1 | Not Active
42 | O=C(CSCC(=O)Nc1ccccc1)NNC(=O)Nc1ccc(Cl)cc1 | ND(Insoluble)
43 | O=C(CSc1nnc(-c2ccc3c(c2)OCCO3)c(O)n1)Nc1ccc(F)cc1 | ND(Insoluble)
44 | Nc1nc(CSc2nnc(Cc3ccccc3F)n2N)nc(Nc2ccc(Cl)cc2)n1 | Not Active
45 | Cc1nn(-c2ccccc2)c(C)c1CN(C)C[C@@H](O)Cn1cccn1 | Not Active
46 | Cc1ncc(CN(C)C[C@@H](O)COc2ccc(F)cc2)s1 | ND(Insoluble)
47 | O=C(CSCC(=O)Nc1ccccc1)NNC(=O)Nc1ccccc1 | ND(Insoluble)
48 | COc1cccc(NC(=O)/C=C(\C)NNC(=O)c2ccc(-c3ccccc3)cc2)c1 | ND(Insoluble)
49 | Cc1ccc(Cn2cc(C(=O)NNC(=O)Nc3ccc4c(c3)OCO4)ccc2=O)cc1 | ND(Insoluble)
50 | N=C(NC1=N[C@@H](CC(=O)Nc2ccc(Cl)cc2)C(O)=N1)Nc1ccccc1 | Not Active
51 | N/C(=N\C(=O)c1ccc(-c2ccccc2)cc1)Nc1nc2ccccc2o1 | ND(Insoluble)
